The record followed here is ChEMBL document CHEMBL1123743, “Antisecretory activity of human, dog, and rat metabolites of fenoctimine” (J Med Chem, 1987).

The species named for assay [1] is Cavia porcellus. Kind of assay: Anticholinergic activity was determined in vitro by measuring their effect on the acetylcholine chloride induced contraction of guinea pig ileum. Type of assay: functional. A digest of the protocol: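 Ileum was isolated from female guinea pigs (200–500 g) killed with CO2. Acetylcholine chloride was added in rising concentrations up to maximal response. Test compound was given 2 min before the agonist, with antagonism assessed against the maximal acetylcholine dose. Full concentration–response curves were run.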

The test system of assay [2] is Rattus norvegicus. Kind of assay: Antisecretory activity was evaluated in acute gastric fistula of rat after peroral administration. Format: functional. Conditions: Stomach, po. The essentials:
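Female Sprague-Dawley rats (120–160 g), food-deprived ≥18 h, given drug or vehicle (0.5% methocel) orally 1 h before surgery. Under ether anesthesia a flanged polyethylene cannula was placed in the fundic stomach. The first 30-min collection was discarded, then two 1-h samples were taken. Volume was measured and acidity titrated to pH 7 with 0.01 N NaOH. ED50 = dose giving 50% inhibition of total acid output vs controls, by least-squares regression.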

For assay [3], the system named is Rattus norvegicus. Kind of assay: Antisecretory activity was evaluated in acute gastric fistula of rat after intraperitoneal administration. Type of assay: functional. Conditions: Stomach, ip.
Assay [4] concerns Rattus norvegicus. The experiment in a line: Antisecretory activity was evaluated in acute gastric fistula of rat after intravenous administration. Format: functional. Conditions: Stomach.
For assay [5], the system named is Rattus norvegicus. The experiment in a line: Antisecretory activity was evaluated in acute gastric fistula of rat after administration of 40 mg/kg; I=inactive. Format: functional, organism-based. Further details: dose 40 mg/kg. The note with it: Stomach.

≈ marks a conversion by molar mass, not a printed value. Calls of active or inactive are those of the source. The calls are words filed in the database; no cut-off is given here.

Consider `CCCCCCCC/N=C\N1CCC(C(c2ccccc2)c2ccc(OC)cc2)CC1.O=C(O)/C=C/C(=O)O` (stereo not drawn), for which the IC50 in assay [1] is 1.9 µg/mL. Further, the ED50 came to 15.7 mg/kg in assay [2] and 0.63 mg/kg in assay [3].

Consider `COC(=O)CCCCCCC/N=C/N1CCC(C(c2ccccc2)c2ccccc2)CC1.O=C(O)/C=C/C(=O)O`, for which the ED50 in assay [4] was found to be 4.7 mg/kg; in assay [2] it was 10.1 mg/kg. This compound came in with a half-maximal inhibitory concentration (IC50) in assay [1] of 0.3 µg/mL.

Turning to `CCCCCCCC/N=C/N1CCC(C(c2ccccc2)c2ccccc2)CC1` [FENOCTIMINE], the results for the ED50 in assay [4], in assay [2] and in assay [3] were 1.1 mg/kg, 3.9 mg/kg and 0.6 mg/kg, respectively. This compound gave an IC50 in assay [1] of 1.8 µg/mL (≈ 4.61 µM).

The compound `CC1(CCCCCC/N=C\N2CCC(C(c3ccccc3)c3ccccc3)CC2)OCCO1.O=C(O)/C=C/C(=O)O` had an IC50 in assay [1] of 1.96 µg/mL. Moreover, the ED50 in assay [2] was 4.8 mg/kg; in assay [3], 0.98 mg/kg.

In the case of `OCCCCCC/N=C/N1CCC(C(c2ccccc2)c2ccccc2)CC1`, the ED50 in assay [4] stood at 4.5 mg/kg; in assay [2] it was 11.2 mg/kg; in assay [3], 2 mg/kg. Half-maximal inhibition in assay [1] (IC50) was put at 0.26 µg/mL (≈ 0.687 µM).

With `CC(O)CCCCCC/N=C/N1CCC(C(c2ccccc2)c2ccccc2)CC1` (stereo not drawn), in assay [1], 1.7 µg/mL (≈ 4.18 µM) corresponded to half-maximal inhibition (IC50). In addition, in assay [2], the ED50 came to 8.9 mg/kg.

For the compound `CC(=O)CCCCCC/N=C/N1CCC(C(c2ccccc2)c2ccccc2)CC1`, in assay [1], the IC50 came to 2.2 µg/mL (≈ 5.44 µM). In addition, the ED50 in assay [2] stood at 10.5 mg/kg; in assay [3] it was 1.5 mg/kg.

For `CN1[C@@H]2CC[C@H]1C[C@@H](OC(=O)C(CO)c1ccccc1)C2` (stereo partly drawn) [ATROPINE], in assay [1], it took 0.0038 µg/mL (≈ 0.0131 µM) to reach half-maximal inhibition (IC50). In assay [2], this compound came in with an ED50 of 1.1 mg/kg.

In turn, `CN/C(=N\CCSCc1nc[nH]c1C)NC#N` [CIMETIDINE] registered an ED50 in assay [2] of 7.6 mg/kg.

With `OCCCCCCCC/N=C/N1CCC(C(c2ccccc2)c2ccccc2)CC1`, the values for the ED50 in assay [4], in assay [2] and in assay [3] were 9.7 mg/kg, 8.5 mg/kg and 0.44 mg/kg, respectively. Further, in assay [1], inhibition was half-maximal at 0.29 µg/mL (≈ 0.713 µM) (IC50).

As for `Cl.O.O=C([O-])CCCCCCC/N=C/N1CCC(C(c2ccccc2)c2ccccc2)CC1.O=C([O-])CCCCCCC/N=C/N1CCC(C(c2ccccc2)c2ccccc2)CC1.[Zn+2]`, in assay [1], the IC50 was determined as 1.2 µg/mL.

`C/C(CCCCCC/N=C\N1CCC(C(c2ccccc2)c2ccccc2)CC1)=N\O.O=S(=O)(O)c1ccc2ccccc2c1` came in with a 50% inhibitory concentration (IC50) in assay [1] of 4.1 µg/mL. For the same compound, the results for the ED50 in assay [2] and in assay [3] were 12.5 mg/kg and 8.8 mg/kg, respectively.

Turning to `O=CN1CCC(C(c2ccccc2)c2ccccc2)CC1`, in assay [1], the IC50 turned out to be 21.9 µg/mL (≈ 78.4 µM). Also, the ED50 entry in assay [5] was “inactive”.

`CCCCCCCC/N=C/N1CCC(C(c2ccccc2)c2ccc(O)cc2)CC1.O=S(=O)(O)c1ccc2ccccc2c1` (stereo not drawn): the IC50 in assay [1] is 0.96 µg/mL. Further, the ED50 was over 40 mg/kg in assay [2] and 3.1 mg/kg in assay [3].

Broadly, the IC50 is the concentration that inhibits the measured activity by half. The term ED50 denotes the dose at which the effect has come halfway, by size or by number of responders.
